Source: PubChem BioAssay
Sampled rows, rich in hits. Any-hit rate of the full collection: about 4.5%.
STAT1 act – activators of IFN-gamma induced STAT1 signaling | NIH 3T3 STAT1-luciferase reporter, luminescence; 100% = IFN-gamma alone, no compound | activation (% of control), % at 5.5 µM | 200,000 tested, 2.6% active;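 active means activation above the screen-wide mean activation plus 3 SD, cut at about 130% in these data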;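 further: raw ratio to IFN-gamma control signal so 100% means no change and 0% no light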
APP 5'UTR act – APP 5'UTR luciferase reporter activation | SH-SY5Y APP 5'UTR luciferase reporter, luminescence; zero percent = DMSO vehicle wells | activation, % at 2 µM | 190,000 tested, 1% active;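 active means activation above a set limit, based on mean plus 3 SD of controls, cut at about 140% in these data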
PERK inh – blocks human PERK kinase. CHO PERK-DD fusion, SEAP luminescence translation reporter. 220,000 tested, 0.17% active. Q9NZJ5. inhibition, % at 5.6 µM;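 active means inhibition above the mean inhibition of all tested compounds plus 3 SD, set separately per screening campaign, cut at about 2.9% in these data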;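 further: PERK kinase domain activated by AP20187 dimerizer at 100 nM; 0% = DMSO with dimerizer and 100% = rapamycin at 8.4 µM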
NF-kB expr up – compounds increasing NF-kB expression in human neuronal cells; fold change at 12.5 µM; 190,000 tested, 1.6% active; NF-kB reporter expression; stronger effect = higher value; in the data active means fold change above about 3.3
Mdm2 ligase inh – blocks human Mdm2 ubiquitin ligase activity; Q00987; cell-based MDM2 ubiquitination luciferase reporter, 2 h; 0 = plate control, 100 = twice control, blank-subtracted; signal enhancement, % at 5 µM; 210,000 tested, 0.11% active;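 active means signal enhancement of 30% or more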;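 further: luminescence tracks abundance of the self-degrading MDM2-luciferase fusion protein; higher signal means inhibition of MDM2 E3 ligase activity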
Target sequence (Q00987 whole entry, looked up, the tested form may be a part): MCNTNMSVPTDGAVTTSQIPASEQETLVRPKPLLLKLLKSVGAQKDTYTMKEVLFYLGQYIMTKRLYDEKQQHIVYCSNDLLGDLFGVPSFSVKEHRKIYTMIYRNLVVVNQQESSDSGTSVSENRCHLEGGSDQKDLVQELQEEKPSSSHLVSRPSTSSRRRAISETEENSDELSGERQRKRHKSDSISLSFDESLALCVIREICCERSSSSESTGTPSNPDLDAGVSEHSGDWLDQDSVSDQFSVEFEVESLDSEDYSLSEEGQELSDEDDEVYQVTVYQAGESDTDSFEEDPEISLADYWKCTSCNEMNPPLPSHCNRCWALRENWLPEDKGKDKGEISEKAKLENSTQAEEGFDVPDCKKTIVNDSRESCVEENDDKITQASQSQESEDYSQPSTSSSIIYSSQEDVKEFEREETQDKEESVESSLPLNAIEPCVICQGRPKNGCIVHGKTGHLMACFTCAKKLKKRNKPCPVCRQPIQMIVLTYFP
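test system = mammalian cells stably expressing self-ubiquitinating, self-degrading MDM2 E3–luciferase fusion | quantity = 2000 cells/well | incubation = cell settling 4 h, compound treatment 2 h, both 37 °C | signal = luminescence with SteadyLite reagent, 15 min at room temperature | evaluation = % enhancement relative to plate controls after blank subtraction | benchmarks = plate controls and plate blanks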
AHR activator – activators of human aryl hydrocarbon receptor. P35869. AHR-responsive luciferase reporter cells, luminescence. 320,000 tested, 2.5% active. activation, % at 5 µM; in the data active means activation above about 47%;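 further: 0% = vehicle wells and 100% = reference agonist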
Starred values were filed as active, the others as inactive; . = not tested or not shown.

SMILES	STAT1 act	APP 5'UTR act	PERK inh	NF-kB expr up	Mdm2 ligase inh	AHR activator
Cc1cc(OCC(=O)N(C)C2CCCCC2)ccc1Cl	121.6	142.1*	1.3	.	-26.9	7.7
Cc1sc2nc(CN(Cc3cccs3)C(=O)NC3CCCCC3)[nH]c(=O)c2c1C	99.5	12.3	-1.2	1.12	-17.2	65.1*
Cc1ccc(-c2cc(C(=O)N3CCCC3)no2)cc1	73.0	208.1*	-0.8	3.79*	-86.2	-4.9
Cc1cccc(C)c1NC(=O)CN1CCN(C(=O)CNC(=O)c2ccc(N3CCCC3=O)cc2)CC1	.	.	.	.	.	2.5
O=c1oc2ccccc2cc1-c1nc2c(s1)CCCC2	71.4	187.8*	-0.1	1.66	-74.9	94.8*
Clc1ccc(OCc2cc(-c3ccccc3)no2)cc1Cl	109.2	11.8	0.9	1.76	-9.0	-2.8
CCOc1ccc(OCc2cccc(C(=O)N3CCOCC3)c2)cc1	24.3	-47.8	0.2	3.43*	-73.9	-14.4
Cc1csc(NC(=O)c2ccc(OCC3CCCO3)cc2)n1 (stereo unspecified)	43.9	160.0*	-0.2	4.78*	-59.7	5.6
CCC(=O)N/C(N)=N/c1nc(C)c2cc(OC)ccc2n1	133.6*	27.4	-0.3	1.5	-14.3	5.9
CC(CC(=O)NCCc1ccc(Cl)cc1)S(=O)(=O)c1ccc2c(c1)NC(=O)CO2 (stereo unspecified)	.	.	.	.	.	1.4
O=C(CNC(=O)c1cccs1)c1ccc(F)cc1	128.0	158.0*	-0.4	4.02*	-28.5	-3.0
Cc1ccc(Nc2nc(N)nc(CC#N)n2)cc1	136.9*	42.9	0.0	1.48	-9.8	36.0
N#Cc1ccc(C(=O)NCCCSc2ccccc2)cc1	.	.	.	.	.	-1.2
CCOC(=O)C1=C(C)NC(=O)/C1=C\N(C)C	99.9	0.2	1.8	1.03	-11.2	0.9
Cc1ccc2[nH]c(=O)c3cc(C(=O)N4CCN(C(=O)c5ccco5)CC4)sc3c2c1	89.1	11.9	-1.0	0.7	-3.2	78.2*
COc1ccc(NC(=O)CSc2n[nH]c(-c3ccncc3)n2)cc1Cl	.	.	.	.	.	4.3
COc1ccccc1N1C(=O)S/C(=C\c2cccs2)C1=O	.	.	.	.	.	77.9*
CCOc1ccccc1NC(=O)Cn1[nH]c(=O)c2ccccc2c1=O	101.7	6.1	0.1	1.23	-21.1	64.4*
Cc1ccc(S(=O)(=O)/N=C2/C=C(Sc3ncn[nH]3)C(=O)c3ccccc32)c(C)c1	96.4	-65.5	1.0	0.4	6.1	49.9*
COc1cc(OC)c2c(=O)cc(-c3ccccc3)oc2c1	116.1	62.0	0.3	1.62	-4.0	2.2
Clc1ccc(Nc2nc(-c3ccncc3)cs2)cc1	136.9*	2.0	0.3	.	.	23.5
O=C(O)c1ccc2c(=O)n3c(nc2c1)/C(=C/c1ccc(Cl)c(Cl)c1)CC3	.	.	.	.	.	-0.2
Cc1cc(C(=O)Nc2ccc3c(c2)OCCO3)co1	120.4	138.1*	1.0	4.7*	-44.5	11.2
CC(=O)Oc1ccc(C(=O)Nc2ccc(C3(C#N)CCCC3)cc2)cc1	.	.	.	.	.	59.8*
O=C(Nc1nnc(C2CC2)s1)c1ccco1	124.2	9.7	0.7	1.72	-14.0	8.9
SMILES	STAT1 act	APP 5'UTR act	PERK inh	NF-kB expr up	Mdm2 ligase inh	AHR activator
COc1ccc(C(=O)N/N=C/C(Br)=C/c2ccccc2)cc1	89.7	-24.0	0.6	0.99	-12.2	16.1
Cc1ccc(CNC(=O)C(CC(C)C)OC(=O)c2ccco2)cc1 (stereo unspecified)	.	.	.	.	.	2.2
CCOc1ccc(C(=O)/C=C/Nc2ccc(S(=O)(=O)N=C(N)N)cc2)cc1	130.8*	1.1	0.7	1.36	-2.4	-1.2
COC(=O)c1ccccc1NC1=C/C(=N\S(=O)(=O)c2ccc(C(=O)O)cc2)c2ccccc2C1=O	.	.	.	.	.	61.9*
COc1cccc(-c2cc3nc(-c4ccccc4)cc(=O)n3[nH]2)c1	.	.	.	.	.	36.3
O=C(Cn1cnc([N+](=O)[O-])c1)c1ccc(F)cc1	.	.	.	.	.	1.7
COc1ccccc1-n1cnc2cc(NCc3cccs3)ccc21	112.9	-93.1	-1.3	3.34*	-7.6	18.7
COc1cccc(N=Cc2c(O)c3ccccc3oc2=O)c1	.	.	.	.	.	29.3
CC1CC1C(=O)OCC(=O)Nc1ccc2[nH]c(=O)[nH]c2c1 (stereo unspecified)	103.9	-11.1	0.9	1.02	-17.4	-1.1
O=C(OCC(=O)c1c[nH]c2ccccc12)C1=COCCO1	129.2*	37.2	1.0	2.35	-17.8	11.3
CCNC(=O)CSc1nnc(-c2cccs2)o1	105.0	-2.4	1.1	1.32	-4.2	0.6
Cc1ccc(Nc2nc(N)nc(CSCCO)n2)cc1	121.3	57.1	0.5	2.11	-4.1	48.3*
O=C(CCc1nc2cccnc2n1Cc1ccccc1)NCCc1ccc(Cl)cc1	100.7	-3.3	-0.7	0.96	-6.1	0.6
CCn1c2ccccc2c2nc3cc(C(=O)O)ccc3nc21	119.9	-6.4	1.0	.	.	.
COc1ccc2c(C)cc(Sc3nnnn3-c3ccccc3)nc2c1	99.2	-0.6	0.3	3.39*	-4.1	5.8
CCC(CO)Oc1cc(NCc2ccccn2)c2ncn(C(C)C)c2c1 (stereo unspecified)	.	.	.	.	.	4.5
COC(=O)c1ccc(N=NNc2ccccc2)cc1	146.0*	63.3	0.0	2.48	-6.6	11.8
Cc1occc1C(=O)Nc1ccccc1NC(=O)c1ccoc1C	92.0	5.1	0.5	.	.	6.8
CCOC(=O)c1c(CSC(=N)N)n(-c2ccccc2)c2cc(Br)c(OC(C)=O)cc12	.	.	-1.5	.	-12.7	-0.5
CCCCCn1c(=N)n(CC(O)COc2ccccc2OC)c2ccccc21 (stereo unspecified)	84.3	0.7	-0.8	0.68	-17.7	48.8*
Cc1ccc2nc(/C(C#N)=C\c3ccc(N4CCOCC4)o3)[nH]c2c1	145.3*	120.9	0.3	2.53	-24.1	42.8
COc1ccc(S(=O)(=O)N2CCCC2CNC(=O)c2cccc(OC)c2)cc1 (stereo unspecified)	.	.	.	.	.	-0.2
CCCCn1c(NC(=O)c2ccccc2)nc2ccccc21	103.8	2.5	-1.3	1.18	-2.9	73.2*
CN(C)C(CNS(=O)(=O)c1ccc2ccccc2c1)c1ccccc1 (stereo unspecified)	.	.	.	.	.	-0.5
Cc1cccn2c(=O)c(C=NCc3ccco3)c(Nc3ccc(SC(F)F)cc3)nc12	93.0	9.2	1.6	0.98	-14.9	49.4*
SMILES	STAT1 act	APP 5'UTR act	PERK inh	NF-kB expr up	Mdm2 ligase inh	AHR activator
CC(=O)Nc1cccc(N/C=C(\C=O)c2nc3ccccc3o2)c1	109.1	46.1	-0.5	0.74	-8.9	58.8*
O=C(NCCCn1ccnc1)c1sc2cccc(F)c2c1Cl	98.9	24.5	0.6	1	-11.3	78.2*
Cc1ccc(CONC(=O)/N=C/N(C)C)cc1	102.7	-16.4	1.0	1.15	-8.1	-1.8
CCn1c2ccccc2c2cc(NC(=O)COC(=O)c3cc(Cl)c(N)cc3OC)ccc21	.	.	0.7	.	.	72.9*
O=C(O)c1cc(N=Nc2c(O)ccc3ccccc23)cc(C(=O)O)c1	99.9	10.1	0.7	0.91	-19.3	.
Clc1ccc(-n2nnc(-c3ncc[nH]3)n2)cc1Cl	.	.	.	.	.	-2.2
O=C(COc1ccc(Br)cc1)N1CCN(c2ncccn2)CC1	.	.	.	.	.	1.1
C#CCOC(=O)Nc1ccc(OCC(F)(F)F)nc1	.	.	0.6	.	-8.4	-6.0
